Laboratory results taken from PMC11737066 (RSC Advances, 2025).

Test: Parallel artificial membrane permeability assay
Format: in vitro ADME
Details: 24 h incubation at 37 °C; initial minus final donor and acceptor concentration
Outline: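 Artificial membrane made of 1% (mass fraction) lecithin in dodecane, applied to hydrophobic PVDF filter donor wells. Test compound solution was added to the donor side, and the donor/acceptor sandwich was incubated 24 h at 37 °C. Donor and acceptor concentrations were taken from maximum absorbance (scan 190–400 nm). Membrane integrity was checked with brilliant cresyl blue and lucifer yellow.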

| Structure (SMILES) | % of compound integrated in membrane |
| --- | --- |
| CCCCCCCCCCCC[N+](C)(C)Cc1ccccc1.[Br-] [BAB, dimethyldodecylbenzylammonium bromide] | ≈ 97% |
| CCCCCCCCCCCCCCCC[n+]1ccccc1 [CPC, cetylpyridinium chloride] | ≈ 97% |
